Measurements as given in PMC6061410 (Clinical Drug Investigation, 2018).

Legend:
healthy young subjects = test: Safety and tolerability; format: in vivo, human
How it was run: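 Adverse events were recorded by system organ class and preferred term in 12 healthy young subjects. Each received single fasted 25-mg doses in the morning and evening, open-label crossover, washout ≥11 days. Baselines were the last measurements before the morning dose and before the evening dose.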

[1] = Pharmacokinetics after single and multiple doses, part 1; format: in vivo, human; settings: for AUCτ,ss,norm / Cmax,ss,norm / AUC0–24,norm / Cmax,norm / AUC(0-t) / AUC / Cmax: gMean (%CV); for AUC: AUCτ,ss; for Tmax: median and range (minimum, maximum)
How it was run: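 Randomised 3:1 double-blind placebo-controlled groups (9 active, 3 placebo) of healthy young or elderly subjects took 5- or 25-mg tablets. Dosing was a single dose on day 1, QD or BID for 10 days from day 4, and a single dose on day 14. Fasted on days 1 and 14. Blood was sampled through day 23 and urine after first and last doses (QD only). Plasma/urine LC-MS/MS used a seven-point calibration. Geometric mean (%CV) values were reported.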

Effect of food intake = format: in vivo, human; settings: 25 mg; for Cmax: human, plasma, oral, Cmax at steady state, gMean
How it was run: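 Healthy young (25 mg, group 2) and elderly (25 mg, group 5) subjects were dosed once daily with tablets. On day 12, group 2 dosed light-fed (standardised ~500 kcal breakfast 30 min pre-dose) and group 5 dosed light-fasted (no food ≥10 h before until 1 h after). Day 12 plasma profiles were compared with day 14 fasted profiles (no food ≥10 h before until 3.5 h after) as gMean ratios.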

Intrinsic solubility = format: physicochemical
CYP3A4 = settings: cited from earlier work
[2] = elderly, 25 mg QD, multiple dose
[3] = elderly, 50 mg QD, multiple dose
[4] = young subjects, standardised light breakfast

In the case of `C[C@@H](Oc1ccc(S(C)(=O)=O)cc1C(=O)N1C[C@@H]2C[C@]2(c2cc(C(F)(F)F)on2)C1)C(F)(F)F` [BI 425809], the “changes in laboratory parameters, vital signs, 12-lead ECG, examinations, suicidality, oxygen saturation, VAS” value (healthy young subjects; part 2, single 25 mg doses) is reported as “No clinically relevant changes”, the “serious AEs” value (healthy young subjects; part 2, single 25 mg doses) is reported as “No serious AEs were reported” and the Dizziness (healthy young subjects; young, part 2, 25 mg QD) is reported as 0 (–) n (%). For the same molecule, the Eye disorders (healthy young subjects; young, part 2, 25 mg QD) was 0 (–) n (%), the Gastrointestinal disorders (healthy young subjects; young, part 2, 25 mg QD) was 0 (–) n (%) and the “General disorders and administration site conditions” value (healthy young subjects; young, part 2, 25 mg QD) was 0 n (%). The Headache (healthy young subjects; young, part 2, 25 mg QD) was 1 (8.3) n (%), the Infections and infestations (healthy young subjects; young, part 2, 25 mg QD) was 1 (8.3) n (%) and the Insomnia (healthy young subjects; young, part 2, 25 mg QD) was 0 (–) n (%). For the same molecule, the “Musculoskeletal and connective tissue disorders” value (healthy young subjects; young, part 2, 25 mg QD) was 0 (–) n (%), the Nasopharyngitis (healthy young subjects; young, part 2, 25 mg QD) was 1 (8.3) n (%) and the Nervous system disorder (healthy young subjects; young, part 2, 25 mg QD) was 1 (8.3) n (%). For the same molecule, the Ocular discomfort (healthy young subjects; young, part 2, 25 mg QD) was 0 (–) n (%), the Psychiatric disorders (healthy young subjects; young, part 2, 25 mg QD) was 0 (–) n (%) and the “Subjects with AEs leading to study discontinuation” value (healthy young subjects; young, part 2, 25 mg QD) was 0 (–) n (%). The “Subjects with investigator-defined drug-related AEs” value (healthy young subjects; young, part 2, 25 mg QD) was 0 (–) n (%), the “Total with AEs” value (healthy young subjects; young, part 2, 25 mg QD) was 2 (16.7) n (%) and the Vision blurred (healthy young subjects; young, part 2, 25 mg QD) was 0 (–) n (%). The “dose proportionality of exposure parameters (Cmax, AUC0–24, Cmax,ss and AUCτ,ss)” value ([1]; 10 and 25 mg, tablet) was “dose proportionality was observed”, the linearity index ([1]; QD groups) was ~1 and the “time to steady state after the start of multiple dosing” value ([1]; all treatment groups) was 2 to 6 days. For the same molecule, the “dose proportionality of exposure” value ([1]; doses of ≥ 50 mg, tablet) was “clearly less than dose proportional”, the “AUCτ,ss,norm” value [1, 2] was 439 (11.6) nmol·h/L/mg and the “Cmax,ss,norm” value [1, 2] was 24.7 (10.9) nmol/L/mg. For the same molecule, the “AUC0–24,norm” value ([1]; elderly, 25 mg QD, single dose) was 139 (18.5) nmol·h/L/mg, the “Cmax,norm” value ([1]; elderly, 25 mg QD, single dose) was 9.4 (18.7) nmol/L/mg and the “AUCτ,ss,norm” value [1, 3] was 278 (30.8) nmol·h/L/mg. For the same molecule, the “Cmax,ss,norm” value [1, 3] was 16.0 (25.0) nmol/L/mg, the “AUC0–24,norm” value ([1]; elderly, 50 mg QD, single dose) was 112 (17.9) nmol·h/L/mg and the “Cmax,norm” value ([1]; elderly, 50 mg QD, single dose) was 7.43 (25.9) nmol/L/mg. The AUC(0-t) ([1]; human, plasma, oral, 10 mg, AUC0–24, young, 10 mg QD, single dose) was 1.41 µM·h, the AUC ([1]; human, plasma, oral, 10 mg, young, 10 mg QD, multiple dose) was 3.87 µM·h and the Cmax ([1]; human, plasma, oral, 10 mg, Cmax, young, 10 mg QD, single dose) was 109 nM. The Tmax ([1]; human, plasma, oral, 10 mg, tmax,ss, young, 10 mg QD, multiple dose) was 4.5 h, the AUC(0-t) ([1]; human, plasma, oral, 25 mg, AUC0–24, elderly, 25 mg QD, single dose) was 3.46 µM·h and the AUC(0-t) ([1]; human, plasma, oral, 25 mg, AUC0–24, young, 25 mg QD, single dose) was 3.72 µM·h. For the same molecule, the AUC ([1]; human, plasma, oral, 25 mg, elderly, 25 mg QD, multiple dose) was 11 µM·h, the AUC ([1]; human, plasma, oral, 25 mg, young, 25 mg QD, multiple dose) was 10.6 µM·h and the Cmax ([1]; human, plasma, oral, 25 mg, Cmax, elderly, 25 mg QD, single dose) was 235 nM. The Cmax ([1]; human, plasma, oral, 25 mg, Cmax, young, 25 mg QD, single dose) was 278 nM, the Cmax ([1]; human, plasma, oral, 25 mg, Cmax,ss, elderly, 25 mg QD, multiple dose) was 618 nM and the Cmax ([1]; human, plasma, oral, 25 mg, Cmax,ss, young, 25 mg QD, multiple dose) was 582 nM. It also gave a Tmax ([1]; human, plasma, oral, 25 mg, tmax, elderly, 25 mg QD, single dose) of 3.5 h, a Tmax ([1]; human, plasma, oral, 25 mg, tmax, young, 25 mg QD, single dose) of 4.5 h and a Tmax ([1]; human, plasma, oral, 25 mg, tmax,ss, elderly, 25 mg QD, multiple dose) of 3 h. The Tmax ([1]; human, plasma, oral, 25 mg, tmax,ss, young, 25 mg QD, multiple dose) was 3.75 h, the AUC(0-t) ([1]; human, plasma, oral, 50 mg, AUC0–24, elderly, 50 mg QD, single dose) was 5.62 µM·h and the AUC(0-t) ([1]; human, plasma, oral, 50 mg, AUC0–24, young, 50 mg QD, single dose) was 6.02 µM·h. It also gave an AUC ([1]; human, plasma, oral, 50 mg, elderly, 50 mg QD, multiple dose) of 13.9 µM·h, an AUC ([1]; human, plasma, oral, 50 mg, young, 50 mg QD, multiple dose) of 14.2 µM·h and a Cmax ([1]; human, plasma, oral, 50 mg, Cmax, elderly, 50 mg QD, single dose) of 371 nM. For the same molecule, the Cmax ([1]; human, plasma, oral, 50 mg, Cmax, young, 50 mg QD, single dose) was 397 nM, the Cmax ([1]; human, plasma, oral, 50 mg, Cmax,ss, elderly, 50 mg QD, multiple dose) was 802 nM and the Cmax ([1]; human, plasma, oral, 50 mg, Cmax,ss, young, 50 mg QD, multiple dose) was 800 nM. It also gave a Tmax ([1]; human, plasma, oral, 50 mg, tmax, elderly, 50 mg QD, single dose) of 4.5 h, a Tmax ([1]; human, plasma, oral, 50 mg, tmax, young, 50 mg QD, single dose) of 4.5 h and a Tmax ([1]; human, plasma, oral, 50 mg, tmax,ss, elderly, 50 mg QD, multiple dose) of 4.5 h. It also gave a Tmax ([1]; human, plasma, oral, 50 mg, tmax,ss, young, 50 mg QD, multiple dose) of 3.5 h, an AUC(0-t) ([1]; human, plasma, oral, 75 mg, AUC0–24, young, 75 mg BID, single dose, fed) of 12 µM·h and an AUC(0-t) ([1]; human, plasma, oral, 75 mg, AUC0–24, young, 75 mg QD, single dose, fasted) of 7.17 µM·h. The AUC ([1]; human, plasma, oral, 75 mg, young, 75 mg QD, multiple dose) was 16.5 µM·h, the Cmax ([1]; human, plasma, oral, 75 mg, Cmax, young, 75 mg BID, single dose, fed) was 884 nM and the Cmax ([1]; human, plasma, oral, 75 mg, Cmax, young, 75 mg QD, single dose, fasted) was 451 nM. For the same molecule, the Cmax ([1]; human, plasma, oral, 75 mg, Cmax,ss, young, 75 mg QD, multiple dose) was 1020 nM, the Tmax ([1]; human, plasma, oral, 75 mg, tmax, young, 75 mg BID, single dose) was 4.02 h and the Tmax ([1]; human, plasma, oral, 75 mg, tmax,ss, young, 75 mg BID, multiple dose, tmax,22 given) was 3.5 h. For the same molecule, the Tmax ([1]; human, plasma, oral, 75 mg, tmax,ss, young, 75 mg QD, multiple dose) was 4.5 h, the “exposure multiple (AUC0–24 and Cmax), 75-mg BID dose group vs 25-mg dose group” value ([1]; in vivo) was 3.2 fold and the “increase in AUCτ,ss, 75 mg BID vs. 75 mg QD” value ([1]; multiple dosing) was 14%. For the same molecule, the “increase in Cmax,ss, 75 mg BID vs. 75 mg QD” value ([1]; multiple dosing) was 90%, the Cmax ([1]; read-out: Cmax,ss, young, 10 mg QD, multiple dose) was 221 nM and the “AUCτ,ss,norm” value ([1]; young, 10 mg QD, multiple dose) was 387 (22.2) nmol·h/L/mg. The “Cmax,ss,norm” value ([1]; young, 10 mg QD, multiple dose) was 22.1 (19.5) nmol/L/mg, the “AUC0–24,norm” value ([1]; young, 10 mg QD, single dose) was 141 (20.1) nmol·h/L/mg and the “Cmax,norm” value ([1]; young, 10 mg QD, single dose) was 10.9 (19.0) nmol/L/mg. For the same molecule, the “AUCτ,ss,norm” value ([1]; young, 25 mg QD, multiple dose) was 425 (31.7) nmol·h/L/mg, the “Cmax,ss,norm” value ([1]; young, 25 mg QD, multiple dose) was 23.3 (27.6) nmol/L/mg and the “AUC0–24,norm” value ([1]; young, 25 mg QD, single dose) was 149 (18.2) nmol·h/L/mg. The “Cmax,norm” value ([1]; young, 25 mg QD, single dose) was 11.1 (19.7) nmol/L/mg, the “AUCτ,ss,norm” value ([1]; young, 50 mg QD, multiple dose) was 285 (29.4) nmol·h/L/mg and the “Cmax,ss,norm” value ([1]; young, 50 mg QD, multiple dose) was 16.0 (26.3) nmol/L/mg. The “AUC0–24,norm” value ([1]; young, 50 mg QD, single dose) was 120 (24.4) nmol·h/L/mg, the “Cmax,norm” value ([1]; young, 50 mg QD, single dose) was 7.95 (28.7) nmol/L/mg and the “AUCτ,ss,norm” value ([1]; young, 75 mg BID, multiple dose, AUCτ,22,norm given) was 251 (20.2) nmol·h/L/mg. For the same molecule, the “Cmax,ss,norm” value ([1]; young, 75 mg BID, multiple dose, Cmax,22,norm given) was 25.8 (17.2) nmol/L/mg, the “AUC0–24,norm” value ([1]; young, 75 mg BID, single dose) was 160 (13.7) nmol·h/L/mg and the “Cmax,norm” value ([1]; young, 75 mg BID, single dose) was 11.8 (8.72) nmol/L/mg. The “AUCτ,ss,norm” value ([1]; young, 75 mg QD, multiple dose) was 220 (29.6) nmol·h/L/mg, the “Cmax,ss,norm” value ([1]; young, 75 mg QD, multiple dose) was 13.6 (23.1) nmol/L/mg and the “AUC0–24,norm” value ([1]; young, 75 mg QD, single dose) was 95.6 (17.9) nmol·h/L/mg. For the same molecule, the “Cmax,norm” value ([1]; young, 75 mg QD, single dose) was 6.01 (17.9) nmol/L/mg, the “gMean ratio (light fed:light fasted) steady-state AUC” value (Effect of food intake) was 105.2% and the “gMean ratio (light fed:light fasted) steady-state Cmax” value (Effect of food intake) was 106.8%. For the same molecule, the “gMean ratio (light fasted:fasted) steady-state AUC” value (Effect of food intake; elderly subjects) was 104.5%, the “gMean ratio (light fasted:fasted) steady-state Cmax” value (Effect of food intake; elderly subjects) was 108.3% and the “gMean ratio (light fed:fasted) steady-state AUC” value (Effect of food intake; young subjects) was 114.0%. For the same molecule, the “gMean ratio (light fed:fasted) steady-state Cmax” value (Effect of food intake; young subjects) was 123.2%, the “increase in steady-state AUC, light fed compared with fasted” value (Effect of food intake; [4]) was 14% and the “increase in steady-state Cmax, light fed compared with fasted” value (Effect of food intake; [4]) was 23%. For the same molecule, the Cmax (Effect of food intake; healthy elderly subjects, fasted) was 611 nM, the Cmax (Effect of food intake; healthy elderly subjects, light fasted) was 662 nM and the Cmax (Effect of food intake; healthy young subjects, fasted) was 574 nM. For the same molecule, the Cmax (Effect of food intake; healthy young subjects, fed (light fed)) was 707 nM, the intrinsic solubility (Intrinsic solubility) was “low intrinsic solubility” and the “role of CYP3A4 in metabolic pathway” value (CYP3A4; drug–drug interaction study confirming in-vitro data) was “major component of the BI 425809 metabolic pathway”. The CYP3A4 induction (CYP3A4; in-vitro and clinical studies) was “has the potential to induce CYP3A4 activity” and the metabolising enzyme (CYP3A4; in-vitro and clinical studies) was “primarily metabolised by CYP3A4”.
